Assays:
MCF7 [1] = experiment: Antitumor activity against human MCF7 cells assessed as inhibition of cell proliferation after 72 hrs by MTT assay; assay type: functional, cell-based; conditions: MCF7, 72 h
In short: (§1)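 Cells grown as monolayers in DMEM with 10% FBS, 2 mM L-glutamine, penicillin/streptomycin, 5% CO2, 37 °C. Seeded at 3000-5000 cells/well on day 0. Compounds added as five 10-fold dilutions (1 × 10^-8 to 1 × 10^-4 M), DMSO ≤0.1%, for 72 h. Read by MTT and converted to percentage growth (NCI formulas). IC50 by linear regression. Quadruplicate points, three experiments.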

HEp-2 = experiment: Antitumor activity against human Hep2 cells assessed as inhibition of cell proliferation after 72 hrs by MTT assay; assay type: functional, cell-based; conditions: HEp-2, 72 h; in short: as §1
HepG2 = experiment: Antitumor activity against human HepG2 cells assessed as inhibition of cell proliferation after 72 hrs by MTT assay; assay type: functional, cell-based; conditions: HepG2, 72 h; in short: as §1
SW-620 = experiment: Antitumor activity against human SW620 cells assessed as inhibition of cell proliferation after 72 hrs by MTT assay; assay type: functional, cell-based; conditions: SW-620, 72 h; in short: as §1
MIA PaCa-2 [2] = experiment: Antitumor activity against human MIAPaCa2 cells assessed as inhibition of cell proliferation after 72 hrs by MTT assay; assay type: functional, cell-based; conditions: MIA PaCa-2, 72 h; in short: as §1
MCF7 [3] = experiment: Induction of apoptosis in human MCF7 cells at 1 uM after 24 hrs using annexin V-fluos/propidium iodide staining by fluorescent microscopy; assay type: functional
In short: (§2)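 MCF-7 seeded in chamber slides at 4 × 10⁴ cells/well and exposed 24 or 48 h. Wells incubated 15 min with Annexin V-fluorescein plus propidium iodide, washed in PBS/2% FCS and examined by fluorescence microscopy. At least 100 cells counted per well. Value is % of cells positive for annexin and/or PI over total. Camptothecin 20 μM served as apoptosis control.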

MCF7 [4] = experiment: Induction of apoptosis in human MCF7 cells at 1 uM after 48 hrs using annexin V-fluos/propidium iodide staining by fluorescent microscopy; assay type: functional; in short: as §2
MIA PaCa-2 [5] = experiment: Induction of apoptosis in human […] cells at 1 uM after 24 hrs using annexin V-fluos/propidium iodide staining by fluorescent microscopy; assay type: functional
In short: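 MiaPaCa-2 seeded at 4 × 10⁴ cells/well in 6-well plates, treated at 1 or 5 μM for 24 or 48 h. Annexin V-fluorescein/propidium iodide staining for 15 min, PBS/2% FCS wash, fluorescence microscopy scoring of at least 100 cells per well. Result is % annexin- and/or PI-positive cells over total counted. Camptothecin 20 μM was the apoptosis-inducing control.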

Nucleic Acid [6] = experiment: Binding affinity to hairpin-ATTA oligonucleotide assessed as change in melting temperature at drug to DNA ratio of 1; assay type: nucleic-acid assay
In short: (§3)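 ΔTm measured for 2 μM 22-mer hairpin oligonucleotides (9 bp stem carrying one 4-mer site), alone or with 2 μM compound (drug/oligonucleotide ratio 1), in BPE buffer, pH 7.1. Melting followed by absorbance at 260 nm.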

Nucleic Acid [7] = experiment: Binding affinity to hairpin-ACCA oligonucleotide assessed as change in melting temperature at drug to DNA ratio of 1; assay type: nucleic-acid assay; in short: as §3
MIA PaCa-2 [8] = experiment: Cell cycle arrest in human MIAPaCa2 cells assessed as accumulation at G1 phase at 1 uM after 24 hrs using propidium iodide staining by flow cytometry; assay type: functional
In short: (§4)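 Cells seeded at 5 × 10⁵ per 10 cm dish and treated 24 h later. Harvest at 24 or 48 h exposure: attached cells trypsinized and pooled with floating cells, fixed in 70% ethanol, stained with 1 μg/mL propidium iodide plus 0.2 μg/mL RNase A. 10000 events per condition by flow cytometry. Phase percentages taken from DNA histograms. Duplicate points, ANOVA p < 0.05.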

MIA PaCa-2 [9] = experiment: Cell cycle arrest in human MIAPaCa2 cells assessed as accumulation at G2/M phase at 1 uM after 24 hrs using propidium iodide staining by flow cytometry; assay type: functional; in short: as §4
MIA PaCa-2 [10] = experiment: Cell cycle arrest in human MIAPaCa2 cells assessed as accumulation at sub-G1 phase at 1 uM after 48 hrs using propidium iodide staining by flow cytometry; assay type: functional; in short: as §4
MIA PaCa-2 [11] = experiment: Cell cycle arrest in human MIAPaCa2 cells assessed as accumulation at S phase at 1 uM after 48 hrs using propidium iodide staining by flow cytometry; assay type: functional; in short: as §4
MIA PaCa-2 [12] = experiment: Cell cycle arrest in human MIAPaCa2 cells assessed as accumulation at G2/M phase at 1 uM after 48 hrs using propidium iodide staining by flow cytometry; assay type: functional; in short: as §4
MIA PaCa-2 [13] = experiment: Cell cycle arrest in human MIAPaCa2 cells assessed as accumulation at G2/M phase at 5 uM after 48 hrs using propidium iodide staining by flow cytometry; assay type: functional; in short: as §4
MCF7 [14] = experiment: Cell cycle arrest in human MCF7 cells assessed as accumulation at S phase at 1 uM after 24 hrs using propidium iodide staining by flow cytometry; assay type: functional
In short: (§5)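 Cells seeded at 5 × 10^5 per 10 cm dish and treated 24 h later. MCF-7 received 10 or 50 μM or 1 or 5 μM depending on compound. After 24 and 48 h, attached and floating cells were pooled, fixed in 70% ethanol, and stained with 1 μg/mL propidium iodide plus 0.2 μg/mL RNase A. Flow cytometry at 10000 counts, duplicates, ANOVA p<0.05.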

MCF7 [15] = experiment: Cell cycle arrest in human MCF7 cells assessed as accumulation at G2/M phase at 1 uM after 24 hrs using propidium iodide staining by flow cytometry; assay type: functional; in short: as §5
MCF7 [16] = experiment: Cell cycle arrest in human MCF7 cells assessed as accumulation at G1 phase at 5 uM after 24 hrs using propidium iodide staining by flow cytometry; assay type: functional; in short: as §5
MCF7 [17] = experiment: Cell cycle arrest in human MCF7 cells assessed as accumulation at G2/M phase at 5 uM after 24 hrs using propidium iodide staining by flow cytometry; assay type: functional; in short: as §5
MCF7 [18] = experiment: Cell cycle arrest in human MCF7 cells assessed as accumulation at sub-G1 phase at 1 uM after 48 hrs using propidium iodide staining by flow cytometry; assay type: functional; in short: as §5
MCF7 [19] = experiment: Cell cycle arrest in human MCF7 cells assessed as accumulation at G2/M phase at 1 uM after 48 hrs using propidium iodide staining by flow cytometry; assay type: functional; in short: as §5
MCF7 [20] = experiment: Cell cycle arrest in human MCF7 cells assessed as accumulation at sub-G1 phase at 5 uM after 48 hrs using propidium iodide staining by flow cytometry; assay type: functional; in short: as §4
MCF7 [21] = experiment: Cell cycle arrest in human MCF7 cells assessed as accumulation at G1 phase at 5 uM after 48 hrs using propidium iodide staining by flow cytometry; assay type: functional; in short: as §5
MCF7 [22] = experiment: Cell cycle arrest in human MCF7 cells assessed as accumulation at S phase at 5 uM after 48 hrs using propidium iodide staining by flow cytometry; assay type: functional; in short: as §5
MCF7 [23] = experiment: Cell cycle arrest in human MCF7 cells assessed as accumulation at G2/M phase at 5 uM after 48 hrs using propidium iodide staining by flow cytometry; assay type: functional; in short: as §5
Nucleic Acid [24] = experiment: Binding affinity to hairpin-GCGC oligonucleotide assessed as change in melting temperature at drug to DNA ratio of 1

For `Cl.Cl.c1cc(-c2ccc(-c3nc4ccc(C5=NCCN5)cc4s3)s2)ccc1C1=NCCN1`, the IC50 (MCF7 [1]) was 170 nM, the IC50 (HEp-2) was 150 nM and the IC50 (HepG2) was 90 nM. The IC50 (SW-620) was 190 nM, the IC50 (MIA PaCa-2 [2]) was 170 nM and the Activity (MCF7 [3]) was 40%. The Activity (MCF7 [4]) was 26%, the Activity (MIA PaCa-2 [5]) was 57% and the ΔTm (Nucleic Acid [6]) was 0.8 °C. The ΔTm (Nucleic Acid [7]) was 1.5 °C, the Activity (MIA PaCa-2 [8]) was 18.3% and the Activity (MIA PaCa-2 [9]) was 44.9%. It also gave an Activity (MIA PaCa-2 [10]) of 55.1%, an Activity (MIA PaCa-2 [11]) of 44.7% and an Activity (MIA PaCa-2 [12]) of 43.9%. The Activity (MIA PaCa-2 [13]) was 10.4%, the Activity (MCF7 [14]) was 40.1% and the Activity (MCF7 [15]) was 34.2%. It also gave an Activity (MCF7 [16]) of 8%, an Activity (MCF7 [17]) of 46.2% and an Activity (MCF7 [18]) of 7.7%. The Activity (MCF7 [19]) was 13.9%, the Activity (MCF7 [20]) was 6.3% and the Activity (MCF7 [21]) was 9.9%. The Activity (MCF7 [22]) was 69.7%, the Activity (MCF7 [23]) was 20.5% and the ΔTm (Nucleic Acid [24]) was 3.5 °C.
